From ChEMBL document CHEMBL1124681, “Studies on hindered phenols and analogues. 1. Hypolipidemic and hypoglycemic agents with ability to inhibit lipid peroxidation” (J Med Chem, 1989)
In brackets after ≈: the same amount, converted by molar mass. Several values for one entry are separate records, joined by “and”; a condition that tells them apart may be missing. Identical values can stand only once.

Tests used:
Rattus norvegicus [1] = organism: Rattus norvegicus; test: In vitro inhibitory activity against rat microsomal lipid peroxidation (m-LPO); type: functional
Method in brief: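 Lipid peroxidation used rat liver microsomes driven by ferrous sulfate/cysteine, per the Malvy et al. approach. IC50 is given in µg/mL.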

Rattus norvegicus [2] = organism: Rattus norvegicus; test: Inhibitory activity on peroxidation by a relative peroxide value(POV) to vitamin E by using ethyl linoleate; type: functional
Method in brief: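 Peroxide formed was titrated with 0.01 N Na2S2O3 after adding water. The peroxide value was expressed relative to vitamin E.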

Mus musculus [3] = test: Hypoglycemic activity at dose 50 mg/Kg in KK-mice after peroral administration; type: functional
Method in brief: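 Male KK-mice, a genetically diabetic NIDDM model, were housed singly from 8 weeks of age and used at about 4-5 months once body weight exceeded 40 g. Compound was suspended in 0.5% carboxymethylcellulose saline and dosed orally 18 h before tail-vein blood sampling into heparinized tubes. Plasma glucose was measured with a glucose analyzer. Values are % decrease versus vehicle-dosed controls run simultaneously.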

Mus musculus [4] = test: (§1) In vivo activity against triglycerides (TG) by using Alloxan-induced hyperlipoperoxidemia method in BALB/c mice after peroral administration at 100 mg/Kg dose; type: functional
Method in brief: (§2)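 Male BALB/c mice, 8 weeks old, were fasted 18 h and then given alloxan 75 mg/kg iv. Compound was dosed orally 30 min before and 24 and 30 h after alloxan. Cervical blood was taken at 48 h, diluted in saline and centrifuged. Serum LPO was measured by TBA method; cholesterol and TG by enzymatic kits. Values are % decrease versus alloxan controls without compound.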

Mus musculus [5] = test: In vivo activity against hypocholesterol (CHOL) by using Alloxan-induced hyperlipoperoxidemia method in BALB/c mice after peroral administration at 100 mg/Kg dose; type: functional; method in brief: as §2
Mus musculus [6] = test: In vivo activity against serum lipid peroxidation level (s-LPO) by using Alloxan-induced hyperlipoperoxidemia method in BALB/c mice after peroral administration at 100 mg/Kg dose; type: functional; method in brief: as §2
Mus musculus [7] = test: In vivo activity against triglycerides (TG) by using Alloxan-induced hyperlipoperoxidemia method in BALB/c mice after peroral administration at 300 mg/Kg dose; type: functional; method in brief: as §2
Mus musculus [8] = test: In vivo activity against hypocholesterol (CHOL) by using Alloxan-induced hyperlipoperoxidemia method in BALB/c mice after peroral administration at 300 mg/Kg dose; type: functional; method in brief: as §2
Mus musculus [9] = test: In vivo activity against serum lipid peroxidation level (s-LPO) by using Alloxan-induced hyperlipoperoxidemia method in BALB/c mice after peroral administration at 300 mg/Kg dose; type: functional; method in brief: as §2
Mus musculus [10] = test: In vivo activity against serum lipid peroxidation level (s-LPO) by using Alloxan-induced hyperlipoperoxidemia method in BALB/c mice after peroral administration at 50 mg/Kg dose; type: functional; method in brief: as §2
Mus musculus [11] = test: In vivo activity against triglycerides (TG) by Alloxan-induced hyperlipoperoxidemia method in BALB/c mice after peroral administration at 50 mg/Kg dose; type: functional; method in brief: as §2
Rattus norvegicus [12] = test: Liver weight in Wistar-Imamichi rats at 200 mg/Kg dose in 12 rats; type: functional
Rattus norvegicus [13] = organism: Rattus norvegicus; test: Hypotriglyceridemic activity of Wistar-Imamichi rats in 12 animals
Mus musculus [14] = test: as §1; type: functional; method in brief: as §2; remark: listed apart in the source
Mus musculus [15] = test: In vivo activity against hypocholesterol (CHOL) by Alloxan-induced hyperlipoperoxidemia method in BALB/c mice after peroral administration at 50 mg/Kg dose; type: functional; method in brief: as §2
Mus musculus [16] = test: In vivo activity against serum lipid peroxidation level (s-LPO) by using Alloxan-induced hyperlipoperoxidemia method in BALB/c mice after peroral administration at 100 mg/kg dose; type: functional; conditions: route oral; method in brief: as §2
Rattus norvegicus [17] = organism: Rattus norvegicus; test: liver weight in Wistar-Imamichi rats at 0.2% in the diet for 7 days in 6 rats; conditions: dose 0.2% in diet
Rattus norvegicus [18] = test: Hypotriglyceridemic activity of Wistar-Imamichi rats in 6 animals at 300 mg/kg dose
Mus musculus [19] = test: In vivo activity against triglycerides (TG) by using Alloxan-induced hyperlipoperoxidemia method in BALB/c mice after peroral administration at 10 mg/Kg dose; type: functional; method in brief: as §2
Mus musculus [20] = test: In vivo activity against hypocholesterol (CHOL) by using Alloxan-induced hyperlipoperoxidemia method in BALB/c mice after peroral administration at 10 mg/Kg dose; type: functional; method in brief: as §2
Mus musculus [21] = test: In vivo activity against serum lipid peroxidation level (s-LPO) by using Alloxan-induced hyperlipoperoxidemia method in BALB/c mice after peroral administration at 10 mg/Kg dose; type: functional; method in brief: as §2
Mus musculus [22] = test: In vivo activity against triglycerides (TG) by using Alloxan-induced hyperlipoperoxidemia method in BALB/c mice after peroral administration at 200 mg/Kg dose; type: functional; method in brief: as §2
Mus musculus [23] = test: In vivo activity against hypocholesterol (CHOL) by using Alloxan-induced hyperlipoperoxidemia method in BALB/c mice after peroral administration at 200 mg/Kg dose; type: functional; method in brief: as §2
Mus musculus [24] = test: In vivo activity against serum lipid peroxidation level (s-LPO) by using Alloxan-induced hyperlipoperoxidemia method in BALB/c mice after peroral administration at 200 mg/Kg dose; type: functional; method in brief: as §2
Mus musculus [25] = test: In vivo activity against triglycerides (TG) by using Alloxan-induced hyperlipoperoxidemia method in BALB/c mice after peroral administration at 300 mg/kg dose; type: functional; conditions: route oral; method in brief: as §2
Mus musculus [26] = test: In vivo activity against hypocholesterol (CHOL) by using Alloxan-induced hyperlipoperoxidemia method in BALB/c mice after peroral administration at 100 mg/kg dose; type: functional; conditions: route oral; method in brief: as §2
Mus musculus [27] = test: In vivo activity against serum lipid peroxidation level (s-LPO) by using Alloxan-induced hyperlipoperoxidemia method in BALB/c mice after peroral administration at 300 mg/kg dose; type: functional; conditions: route oral; method in brief: as §2

Row | Compound | IC50 (Rattus norvegicus [1]) [µg/mL] | Decrease (Mus musculus [4]) [%] | Decrease (Mus musculus [5]) [%] | Decrease (Mus musculus [6]) [%] | other results
1 | Cc1cc(OCCCC(C)(C)C(=O)O)c(C)c(C)c1O | > 1 |  |  |  | Relative peroxidation (Rattus norvegicus [2]): 0.71
2 | CC(=O)Oc1c(C)c(C)c2c(c1C)CCC(C)(COc1ccc(CC3SC(=O)NC3=O)cc1)O2 (configuration not stated) | < 0.1 | -4 | 4 | 6.7 | Decrease (Mus musculus [3]): 2.6%
3 | CCCC1Oc2c(C)c(C)c(O)c(C)c2S1 (configuration not stated) | < 0.1 |  |  |  | 
4 | Cc1c(C)c2c(c(C)c1O)CCC(C)(COc1ccc(CC(Cl)C(=O)O)cc1)O2 (configuration not stated) | 0.1 (≈ 0.239 µM) | 33.9 | 14.9 | 46.3 | 
5 | Cc1c(C)c2c(c(C)c1O)CCC(COc1ccc(CC3SC(=O)NC3=O)cc1)(CC(C)C)O2 (configuration not stated) | 0.1 (≈ 0.207 µM) | 11.9 | 12.1 | 1.5 | 
6 | Cc1cc(C(C)(C)C)c(O)c(C(C)(C)C)c1 [BUTYLATED HYDROXYTOLUENE] | 0.1 (≈ 0.454 µM) |  |  |  | 
7 | Cc1cc(OCCCCCCCC(C)(C)CO)c(C)c(C)c1O | < 0.1 |  |  |  | 
8 | CC1(CCOc2ccc(CC3SC(=O)NC3=O)cc2)CCc2cc(O)c(C(C)(C)C)cc2O1 (configuration not stated) | 0.1 (≈ 0.213 µM) |  |  |  | 
9 | CC(=O)Oc1cc2c(cc1C(C)(C)C)OC(C)(CCOc1ccc(CC3SC(N)=NC3=O)cc1)CC2 (configuration not stated) | 0.1 (≈ 0.196 µM) |  |  |  | 
10 | CC(=O)Oc1c(C)c(C)c2c(c1C)CCC(C)(CCC[C@H](C)CCC[C@H](C)CCCC(C)C)O2 (some centres not stated) [TOCOPHEROL ACETATE] | > 1 | 27.3 | 10.7 | 46.1 | Decrease (Mus musculus [19]): 36.5%; Decrease (Mus musculus [7]): 16.1%; Decrease (Mus musculus [15]): 8.3%; Decrease (Mus musculus [20]): 20.4%; Decrease (Mus musculus [8]): 9.1%; Decrease (Mus musculus [21]): 23.5%; Decrease (Mus musculus [9]): 56.6%; Decrease (Mus musculus [10]): 27.9%; Decrease (Mus musculus [11]): 5.2%
11 | CC(C)(Sc1cc(C(C)(C)C)c(O)c(C(C)(C)C)c1)Sc1cc(C(C)(C)C)c(O)c(C(C)(C)C)c1 [PROBUCOL] | > 1 | -5.3 | -1.1 | 5.8 | Decrease (Mus musculus [22]): -25.2%; Decrease (Mus musculus [7]): -3%; Decrease (Mus musculus [23]): -9.7%; Decrease (Mus musculus [8]): 0.8%; Decrease (Mus musculus [24]): -22.1%; Decrease (Mus musculus [9]): 6.1%; Increase (Rattus norvegicus [12]): 0.2%
12 | Cc1c(C)c2c(c(C)c1O)SC(C)O2 (configuration not stated) | < 0.1 |  |  |  | 
13 | Cc1c(C)c2c(c(C)c1O)CCC(COc1ccc(CC3SC(=O)NC3=O)cc1)O2 (configuration not stated) | < 0.1 |  |  |  | 
14 | Cc1ccc(C)c(OCCCC(C)(C)C(=O)O)c1 [GEMFIBROZIL] | > 1 |  |  |  | Decrease (Mus musculus [25]): 12.3% and 15.9%; Decrease (Mus musculus [26]): 3.2%; Decrease (Mus musculus [16]): 12.3%; Decrease (Mus musculus [27]): 20.5%; Decrease (Rattus norvegicus [13]): 39.4%
15 | COc1c(O)c(C)c2c(c1OC)OC(C)(CCOc1ccc(CC3SC(=O)NC3=O)cc1)CC2 (configuration not stated) | 0.3 (≈ 0.615 µM) |  |  |  | 
16 | COc1c(OC(C)=O)c(C)c2c(c1OC)OC(C)(CCOc1ccc(CC3SC(N)=NC3=O)cc1)CC2 (configuration not stated) | 0.3 (≈ 0.568 µM) |  |  |  | 

The next lines start with results.

Row | IC50 (Rattus norvegicus [1]) [µg/mL] | Compound | Decrease (Mus musculus [4]) [%] | Decrease (Mus musculus [5]) [%] | Decrease (Mus musculus [6]) [%] | other results
17 | 0.3 (≈ 0.726 µM) | Cc1cc2c(cc1O)CCC(C)(COc1ccc(CC3SC(=O)NC3=O)cc1)O2 (configuration not stated) |  |  |  | 
18 | < 0.1 | CC1(COc2ccc(CC3SC(=O)NC3=O)cc2)CCc2cc(O)c(C(C)(C)C)cc2O1 (configuration not stated) | -48.6 | 5.6 | 16.1 | Decrease (Mus musculus [3]): 28.5%
19 | > 1 | CCOC(=O)C(C)(C)Oc1ccc(Cl)cc1 [CLOFIBRATE] | 19.6 | 5.9 | 26.6 | Decrease (Mus musculus [7]): 22.8%; Decrease (Mus musculus [8]): 6.8%; Decrease (Mus musculus [9]): 37.6%; Decrease (Mus musculus [10]): 2.8%; Decrease (Mus musculus [11]): 1.1%; Increase (Rattus norvegicus [12]): 37.2%; Decrease (Rattus norvegicus [13]): 37.6%
20 | < 0.1 | Cc1c(C)c2c(c(C)c1OC(=O)c1cccnc1)CCC(C)(COc1ccc(CC3SC(=O)NC3=O)cc1)O2 (configuration not stated) |  |  |  | 
21 | 0.1 (≈ 0.183 µM) | Cc1c(C)c2c(c(C)c1OC(=O)c1ccccc1)CCC(C)(COc1ccc(CC3SC(=O)NC3=O)cc1)O2 (configuration not stated) |  |  |  | 
22 | < 0.1 | Cc1c(C)c2c(c(C)c1O)CCC(C)(COc1ccc(CC3SC(N)=NC3=O)cc1)O2 (configuration not stated) | 16.8 | 7.2 | 11.9 | 
23 | < 0.1 | Cc1c(C)c2c(c(C)c1O)SCO2 |  |  |  | 
24 | 0.1 (≈ 0.226 µM) | Cc1c(C)c2c(c(C)c1O)CCC(C)(COc1ccc(CC3SC(=O)NC3=O)cc1)O2 (configuration not stated) [TROGLITAZONE] | 57.5 |  | 54.3 | Decrease (Mus musculus [3]): 38.5%; Decrease (Mus musculus [14]): 57.5%; Decrease (Mus musculus [15]): 19.7%; Decrease (Mus musculus [10]): 36%; Decrease (Mus musculus [11]): 31.9%
25 | 0.3 (≈ 0.66 µM) | CC(=O)Oc1cc2c(cc1C)OC(C)(COc1ccc(CC3SC(N)=NC3=O)cc1)CC2 (configuration not stated) |  |  |  | 
26 | > 1 | CC1(COc2ccc(CC3SC(=O)NC3=O)cc2)CCCCC1 (configuration not stated) [CIGLITAZONE] | 7.9 | 10.8 | 18.7 | 
27 | 0.1 (≈ 0.375 µM) | Cc1cc(OCCCC(C)(C)CO)c(C)c(C)c1O |  |  |  | Decrease (Mus musculus [16]): 27.4%; Relative peroxidation (Rattus norvegicus [2]): 0.42; Increase (Rattus norvegicus [17]): 23.9%; Decrease (Rattus norvegicus [18]): 57.3%
28 | < 0.1 | Cc1c(C)c2c(c(C)c1O)CCC(C)(CCOc1ccc(CC3SC(=O)NC3=O)cc1)O2 (configuration not stated) |  |  |  | 
29 | 0.1 (≈ 0.22 µM) | CCC1(COc2ccc(CC3SC(=O)NC3=O)cc2)CCc2c(C)c(O)c(C)c(C)c2O1 (configuration not stated) | 14 | 19.5 | 17.6 | 
30 | < 0.1 | CCCC(=O)Oc1c(C)c(C)c2c(c1C)CCC(C)(COc1ccc(CC3SC(=O)NC3=O)cc1)O2 (configuration not stated) |  |  |  | 
